Laboratory results reported in ChEMBL document CHEMBL6092129, “Inhibiting SARS-CoV-2 viral entry by targeting spike:ACE2 interaction with O-modified quercetin derivatives” (RSC Med Chem, 2024).
pIC50: −log10 of the molar value. The source made the active and inactive calls. No cut-off for these calls is given here.

How the values were obtained:
[1] = biological target: T1, Spike glycoprotein/Angiotensin-converting enzyme 2 (Severe acute respiratory syndrome coronavirus 2) (UniProt Q9BYF1+P0DTC2); experiment: Inhibition of SARS CoV-2 S1 RBD/biotinylated ACE2 (unknown origin) protein-protein interaction at 100 uM preincubated with S1 protein for 60 mins followed by addition of ACE2 protein measured after 60 mins by ELISA relative to control; type: protein assay; conditions: time 120.0 min
Procedure, shortened: (§1)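 SARS-CoV-2 S1 RBD coated at 2 µg/mL (60 min, 37 °C), then blocked with 1% BSA in PBS pH 7.2–7.4 (30 min, 37 °C). Compound (0.8, 4.0, 20.0 or 100.0 µM) incubated 60 min at 37 °C with 0.05% DMSO–PBS vehicle control. Biotin-ACE2 solution (0.5 µg/mL) added for 60 min, then ExtrAvidin-peroxidase (40 min) and OPD (10 min, RT, dark), read at 450 nm. Three trials; IC50 from four-parameter fit (bottom 0, Hill slope 1).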

[2] = biological target: T1, Spike glycoprotein/Angiotensin-converting enzyme 2 (Severe acute respiratory syndrome coronavirus 2); experiment: Inhibition of SARS CoV-2 S1 RBD/biotinylated ACE2 (unknown origin) protein-protein interaction at 0.8 uM preincubated with S1 protein for 60 mins followed by addition of ACE2 protein measured after 60 mins by ELISA relative to control; type: protein assay; conditions: time 120.0 min; procedure, shortened: as §1
HK-2 [3] = experiment: Nephrotoxicity against human HK-2 cells at 1.54 ppm incubated for 30 mins by LDH release based CytoTox 96 assay relative to control; type: toxicity, cell-based; conditions: hk-2, 0.5 h
H9c2 [4] = experiment: Cardiotoxicity against rat H9c2 cells at 1.54 ppm incubated for 30 mins by LDH release based CytoTox 96 assay relative to control; type: toxicity, cell-based; conditions: h9c2, 0.5 h
[5] = biological target: T1, Spike glycoprotein/Angiotensin-converting enzyme 2 (Severe acute respiratory syndrome coronavirus 2); experiment: (§2) Inhibition of SARS CoV-2 S1 RBD/biotinylated ACE2 (unknown origin) protein-protein interaction preincubated with S1 protein for 60 mins followed by addition of ACE2 protein measured after 60 mins by ELISA; type: protein assay; conditions: time 120.0 min; procedure, shortened: as §1
[6] = biological target: Spike glycoprotein/Angiotensin-converting enzyme 2 (Severe acute respiratory syndrome coronavirus 2, UniProt P0DTC2+Q9BYF1); experiment: as §2; type: protein assay; procedure, shortened: as §1
Sequence of Spike glycoprotein/Angiotensin-converting enzyme 2 (Q9BYF1 whole entry, looked up, other chains not shown): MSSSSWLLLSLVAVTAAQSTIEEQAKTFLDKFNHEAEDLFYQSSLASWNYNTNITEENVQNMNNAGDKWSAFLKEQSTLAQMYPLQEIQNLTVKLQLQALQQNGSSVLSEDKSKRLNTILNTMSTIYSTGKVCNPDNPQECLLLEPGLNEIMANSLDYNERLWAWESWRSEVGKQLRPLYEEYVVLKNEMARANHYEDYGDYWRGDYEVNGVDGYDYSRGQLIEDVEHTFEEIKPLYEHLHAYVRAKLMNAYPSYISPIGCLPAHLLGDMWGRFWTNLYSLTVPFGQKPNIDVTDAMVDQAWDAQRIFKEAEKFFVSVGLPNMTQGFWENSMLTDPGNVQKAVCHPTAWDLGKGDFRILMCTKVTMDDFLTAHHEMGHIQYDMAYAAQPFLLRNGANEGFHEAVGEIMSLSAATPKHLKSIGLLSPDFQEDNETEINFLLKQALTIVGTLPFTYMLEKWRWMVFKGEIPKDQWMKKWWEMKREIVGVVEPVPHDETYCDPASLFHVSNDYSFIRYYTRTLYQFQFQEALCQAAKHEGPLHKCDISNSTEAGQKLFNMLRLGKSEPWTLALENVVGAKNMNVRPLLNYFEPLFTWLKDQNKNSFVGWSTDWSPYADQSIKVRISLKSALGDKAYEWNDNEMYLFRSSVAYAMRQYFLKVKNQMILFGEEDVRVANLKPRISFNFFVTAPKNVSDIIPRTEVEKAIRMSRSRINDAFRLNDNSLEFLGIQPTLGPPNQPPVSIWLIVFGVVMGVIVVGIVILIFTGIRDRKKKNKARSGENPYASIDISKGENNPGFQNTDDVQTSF

[7] = Hepatotoxicity against human HepG2 cells at 1.54 ppm incubated for 30 mins by LDH release based CytoTox 96 assay relative to control; type: toxicity, cell-based; conditions: hepg2, 0.5 h
[8] = Hepatotoxicity against human HepG2 cells at 4.71 ppm incubated for 30 mins by LDH release based CytoTox 96 assay relative to control; type: toxicity, cell-based; conditions: hepg2, 0.5 h
HK-2 [9] = experiment: Nephrotoxicity against human HK-2 cells at 4.71 ppm incubated for 30 mins by LDH release based CytoTox 96 assay relative to control; type: toxicity, cell-based; conditions: hk-2, 0.5 h
H9c2 [10] = experiment: Cardiotoxicity against rat H9c2 cells at 4.71 ppm incubated for 30 mins by LDH release based CytoTox 96 assay relative to control; type: toxicity, cell-based; conditions: h9c2, 0.5 h
[11] = Hepatotoxicity against human HepG2 cells at 1.03 ppm incubated for 30 mins by LDH release based CytoTox 96 assay relative to control; type: toxicity, cell-based; conditions: hepg2, 0.5 h
H9c2 [12] = experiment: Cardiotoxicity against rat H9c2 cells at 1.03 ppm incubated for 30 mins by LDH release based CytoTox 96 assay relative to control; type: toxicity, cell-based; conditions: h9c2, 0.5 h
HK-2 [13] = experiment: Nephrotoxicity against human HK-2 cells at 1.03 ppm incubated for 30 mins by LDH release based CytoTox 96 assay relative to control; type: toxicity, cell-based; conditions: hk-2, 0.5 h
[14] = Hepatotoxicity against human HepG2 cells at 2.07 ppm incubated for 30 mins by LDH release based CytoTox 96 assay relative to control; type: toxicity, cell-based; conditions: hepg2, 0.5 h
HK-2 [15] = experiment: Nephrotoxicity against human HK-2 cells at 2.07 ppm incubated for 30 mins by LDH release based CytoTox 96 assay relative to control; type: toxicity, cell-based; conditions: hk-2, 0.5 h
H9c2 [16] = experiment: Cardiotoxicity against rat H9c2 cells at 2.07 ppm incubated for 30 mins by LDH release based CytoTox 96 assay relative to control; type: toxicity, cell-based; conditions: h9c2, 0.5 h
[17] = Hepatotoxicity against human HepG2 cells at 30.22 ppm incubated for 30 mins by LDH release based CytoTox 96 assay relative to control; type: toxicity, cell-based; conditions: hepg2, 0.5 h
HK-2 [18] = experiment: Nephrotoxicity against human HK-2 cells at 30.22 ppm incubated for 30 mins by LDH release based CytoTox 96 assay relative to control; type: toxicity, cell-based; conditions: hk-2, 0.5 h
H9c2 [19] = experiment: Cardiotoxicity against rat H9c2 cells at 30.22 ppm incubated for 30 mins by LDH release based CytoTox 96 assay relative to control; type: toxicity, cell-based; conditions: h9c2, 0.5 h
[20] = biological target: T1, Spike glycoprotein/Angiotensin-converting enzyme 2 (Severe acute respiratory syndrome coronavirus 2); experiment: Inhibition of SARS CoV-2 S1 RBD/biotinylated ACE2 (unknown origin) protein-protein interaction at 100 uM preincubated with S1 protein for 60 mins followed by addition of ACE2 protein measured after 60 mins by ELISA; type: protein assay; conditions: time 120.0 min; procedure, shortened: as §1
H9c2 [21] = experiment: Cardiotoxicity against rat H9c2 cells at 12.09 ppm incubated for 30 mins by LDH release based CytoTox 96 assay relative to control; type: toxicity, cell-based; conditions: h9c2, 0.5 h
HK-2 [22] = experiment: Nephrotoxicity against human HK-2 cells at 12.09 ppm incubated for 30 mins by LDH release based CytoTox 96 assay relative to control; type: toxicity, cell-based; conditions: hk-2, 0.5 h
[23] = Hepatotoxicity against human HepG2 cells at 12.09 ppm incubated for 30 mins by LDH release based CytoTox 96 assay relative to control; type: toxicity, cell-based; conditions: hepg2, 0.5 h

Molecule O=c1c(OCc2ccccc2)c(-c2ccc(OCc3ccccc3)c(OCc3ccccc3)c2)oc2cc(OCc3ccccc3)cc(O)c12 has an inhibition [1] of under 50%.
For CCC(=O)Oc1cc(O)c2c(=O)c(OC(=O)CC)c(-c3ccc(OC(=O)CC)c(OC(=O)CC)c3)oc2c1, the inhibition [2] was over 50%.
For CCC(=O)Oc1cc(O)c2c(=O)c(OC(=O)CC)c(-c3ccc(OC(=O)CC)c(O)c3)oc2c1, the Activity (HK-2 [3]) was 0.26%, the Activity (H9c2 [4]) was 1.95% and the inhibition [5] was “Dose-dependent-effect”. The pIC50 [6] was 5.48 and the Activity [7] was 0.21%.
In the case of O=c1c(OCc2ccc(F)cc2)c(-c2ccc(OCc3ccc(F)cc3)c(O)c2)oc2cc(OCc3ccc(F)cc3)cc(O)c12, the Activity [8] was 0.4%, the Activity (HK-2 [9]) was 1.29% and the inhibition [5] was “Dose-dependent-effect”. It also gave a pIC50 [6] of 5.12 and an Activity (H9c2 [10]) of 1.21%.
In the case of C=CCOc1cc(O)c2c(=O)c(OCC=C)c(-c3ccc(OCC=C)c(OCC=C)c3)oc2c1, the Activity [11] was 0%, the inhibition [5] was “Dose-dependent-effect” and the pIC50 [6] was 5.65. It also gave an Activity (H9c2 [12]) of 1.83% and an Activity (HK-2 [13]) of 0.04%.
Molecule O=c1c(OCc2ccccc2)c(-c2ccc(OCc3ccccc3)c(O)c2)oc2cc(OCc3ccccc3)cc(O)c12 has an inhibition [2] of over 50%.
CCCOc1cc(O)c2c(=O)c(OCCC)c(-c3ccc(OCCC)c(O)c3)oc2c1 gave an inhibition [2] of over 50%.
With CCOc1cc(O)c2c(=O)c(OCC)c(-c3ccc(OCC)c(OCC)c3)oc2c1 the Activity [14] was 1.47%, the Activity (HK-2 [15]) was 5.5% and the inhibition [5] was “Dose-dependent-effect”. For the same molecule, the pIC50 [6] was 5.30 and the Activity (H9c2 [16]) was 0.11%.
Work on O=C(Oc1cc(O)c2c(=O)c(OC(=O)c3ccccc3)c(-c3ccc(OC(=O)c4ccccc4)c(OC(=O)c4ccccc4)c3)oc2c1)c1ccccc1 yielded an inhibition [1] of under 50%.
In the case of O=C1OC2(c3ccccc31)c1cc(I)c(O)c(I)c1Oc1c2cc(I)c(O)c1I [ERYTHROSINE], the inhibition [5] was “Dose-dependent-effect” and the pIC50 [6] was 5.21.
With CC(=O)Oc1cc(O)c2c(=O)c(OC(C)=O)c(-c3ccc(OC(C)=O)c(OC(C)=O)c3)oc2c1 the inhibition [2] was over 50%.
O=c1c(O)c(-c2ccc(O)c(O)c2)oc2cc(O)cc(O)c12 [QUERCETIN] gave an Activity [17] of 1.74%, an Activity (HK-2 [18]) of 1.56% and an Activity (H9c2 [19]) of 12.93%. For the same molecule, the inhibition [20] was “inactive”.
Molecule C=CCOc1cc(O)c2c(=O)c(OCC=C)c(-c3ccc(OCC=C)c(O)c3)oc2c1 has an inhibition [2] of over 50%.
For CCOc1cc(O)c2c(=O)c(OCC)c(-c3ccc(OCC)c(O)c3)oc2c1, the inhibition [2] was over 50%.
For CC(=O)Oc1cc(O)c2c(=O)c(OC(C)=O)c(-c3ccc(OC(C)=O)c(O)c3)oc2c1, the inhibition [2] was over 50%.
For CCCOc1cc(O)c2c(=O)c(OCCC)c(-c3ccc(OCCC)c(OCCC)c3)oc2c1, the Activity (H9c2 [21]) was 1.05%, the Activity (HK-2 [22]) was 1.71% and the inhibition [5] was “Dose-dependent-effect”. The pIC50 [6] was 4.59 and the Activity [23] was 0.39%.
For O=C(Oc1cc(O)c2c(=O)c(OC(=O)c3ccccc3)c(-c3ccc(OC(=O)c4ccccc4)c(O)c3)oc2c1)c1ccccc1, the inhibition [2] was over 50%.
For O=c1c(OCc2ccc(F)cc2)c(-c2ccc(OCc3ccc(F)cc3)c(OCc3ccc(F)cc3)c2)oc2cc(OCc3ccc(F)cc3)cc(O)c12, the inhibition [1] was under 50%.
